We go through two compounds from ChEMBL document CHEMBL4177768, “Synthesis and Biological Evaluation of Derivatives of Indoline as Highly Potent Antioxidant and Anti-inflammatory Agents” (J Med Chem, 2018).

For data set [1], the system named is Mus musculus. Kind of data set: Antiinflammatory activity in Balb/C mouse assessed as reduction in LPS-induced IL6 production in plasma at 1 umol/kg, sc administered LPS 15 mins post compound treatment measured after 4 hrs by ELISA. In kind it is functional, organism-based. Summed up:
(§1)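 Male Balb/C mice, 7-8 weeks old, given compound sc (0.1, 1 or 10 µmoles/kg) or saline. LPS 10 mg/kg was given ip 15 min later, and mice were killed 4 h after that. Spleens were homogenized in PBS with protease inhibitor and centrifuged at 14,000 g, 4 °C. Cytokines in plasma and tissue supernatants were measured by ELISA, with protein by BCA. Dexamethasone 5.6 µmoles/kg was the reference. n = 8-10 mice per treatment.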
Background: In an ELISA, binding on a coated surface is turned into a signal by an enzyme label.

Data set [2] deals with Mus musculus. Put plainly: Antiinflammatory activity in Balb/C mouse assessed as reduction in LPS-induced TNF-alpha production in plasma at 1 umol/kg, sc administered LPS 15 mins post compound treatment measured after 4 hrs by ELISA. In kind it is functional, organism-based. An outline of the steps: as §1
The test system of data set [3] is Mus musculus. Put plainly: Acute toxicity in Balb/C mouse assessed as change in activity at 100 umol/kg, sc measured over 72 hrs. In kind it is organism-based. Conditions: in vivo. Summed up:
(§2)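 Male Balb/C mice, 24-28 g, groups of 3; single sc injection of compound at 100 μmoles/kg or saline (1 mL/100 g). Food and water intake, body weight and general activity monitored over 72 h against saline-injected animals.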

Data set [4] has as its system RAW264.7. Put plainly: Cytoprotective activity against H2O2-induced oxidative stress in mouse RAW264.7 cells assessed as decrease in caspase-3 activity at 1 pM incubated for 4 hrs prior to H2O2 addition measured after 90 mins by caspase-GloR reagent-based luminescence assay relative to control. In kind it is functional. More on the design: scale not given: the % may be the effect or the level left. Summed up: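 RAW 264.7 macrophages were pretreated with compound (1 pM or 1 nM) 4 h before H2O2 100 µM. Medium was replaced with fresh DMEM after 90 min and plates were incubated overnight. Caspase-Glo 3/7 reagent was added and luminescence read after 30 min at room temperature. Mean ± SD, 4-6 replicates.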

Data set [5] concerns Mus musculus. Kind of data set: Antiinflammatory activity in Balb/C mouse assessed as reduction in LPS-induced IL6 production in liver at 0.1 to 10 umol/kg, sc administered LPS 15 mins post compound treatment measured after 4 hrs by ELISA. In kind it is functional, organism-based.
The subject of data set [6] is Mus musculus. Put plainly: Antiinflammatory activity in Balb/C mouse assessed as reduction in LPS-induced IL6 production in brain at 0.1 to 10 umol/kg, sc administered LPS 15 mins post compound treatment measured after 4 hrs by ELISA. In kind it is functional, organism-based.
In data set [7] the test system is Mus musculus. Put plainly: Acute toxicity in Balb/C mouse assessed as change in food intake at 100 umol/kg, sc measured over 72 hrs. The class given is organism-based. To be noted: in vivo. An outline of the steps: as §2
The test system of data set [8] is Mus musculus. Put plainly: Acute toxicity in Balb/C mouse assessed as change in water intake at 100 umol/kg, sc measured over 72 hrs. The class given is organism-based. To be noted: in vivo. An outline of the steps: as §2
Data set [9] relates to Mus musculus. Put plainly: Acute toxicity in Balb/C mouse assessed as change in body weight at 100 umol/kg, sc measured over 72 hrs. Conditions: in vivo. The class given is organism-based. An outline of the steps:
as §2

Data set [10] relates to RAW264.7. Kind of data set: Antiinflammatory activity in mouse RAW264.7 cells assessed as reduction in LPS-induced nitric oxide production at 1 pM to 100 nM incubated for 2 hrs prior to LPS challenge measured after 24 hrs by Griess assay. The class given is functional, cell-based. Summed up: (§3)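 RAW 264.7 macrophages were plated at 1×10^5 per well, grown overnight and washed with PBS. Compounds in water (final 1 pM-100 nM, medium with 2% FCS) were added 2 h at 37 °C before E. coli 0111:B4 LPS, 2.5 µg/mL. TNF-α was sampled at 8 h; IL-6 and nitrite (Griess) at 24 h. ELISA was used for cytokines. Values are % of the LPS + medium value in each experiment. Budesonide was the reference. 2-3 experiments, 6 wells per concentration.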
Background: Nitrite, measured by Griess reagent, commonly stands in for NO production.

In data set [11] the test system is RAW264.7. Put plainly: Antiinflammatory activity in mouse RAW264.7 cells assessed as reduction in LPS-induced TNF-alpha production at 1 pM to 100 nM incubated for 2 hrs prior to LPS challenge measured after 8 hrs by ELISA. In kind it is functional, cell-based. An outline of the steps: as §3
The subject of data set [12] is RAW264.7. Kind of data set: Antiinflammatory activity in mouse RAW264.7 cells assessed as reduction in LPS-induced IL-6 production at 1 nM incubated for 2 hrs prior to LPS challenge measured after 24 hrs by ELISA. In kind it is functional. Summed up:
as §3

Data set [13] concerns RAW264.7. Put plainly: Antiinflammatory activity in mouse RAW264.7 cells assessed as reduction in LPS-induced IL-6 production at 100 pM incubated for 2 hrs prior to LPS challenge measured after 24 hrs by ELISA. In kind it is functional. An outline of the steps:
as §3

The test system of data set [14] is RAW264.7. Put plainly: Cytoprotective activity against H2O2-induced oxidative stress in mouse RAW264.7 cells assessed as decrease in LDH release at 1 pM incubated for 2 hrs prior to H2O2 addition by colorimetric assay relative to control. The class given is functional. Set-up: scale not given: the % may be the effect or the level left. An outline of the steps:
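RAW 264.7 cells were seeded and pretreated with compound before H2O2 100 µM, in serum-free medium. Collected medium was centrifuged and incubated with reaction mix 30 min at room temperature. LDH was measured as NADH formation by colorimetric read at 490 nm. n = 8-10 replicates per concentration.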
A general note: LDH leaks from cells whose membrane has failed.

Data set [15] relates to RAW264.7. Kind of data set: Cytoprotective activity against H2O2-induced oxidative stress in mouse RAW264.7 cells assessed as cell viability at 10 nM incubated for 2 hrs prior to H2O2 addition measured after 24 hrs by MTT assay (reference value: 68 to 72.8%). To be noted: read-out: Activity. In kind it is functional.
Data set [16] in a line: Cytotoxicity against mouse RAW264.7 cells assessed as cell viability at 10^-8 M after 24 hrs by MTT assay relative to control. The class given is cell-based. Conditions: read-out: Activity. Summed up: (§4)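 RAW 264.7 cells, seeded at 1×10^4 cells/mL and incubated 24 h, were exposed to compound from 1 pM to 100 nM. Viability was read by MTT (final 0.5 mg/mL, 1 h at 37 °C), with formazan dissolved in DMSO and OD at 570 nm. Results are compared with medium-only cells.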

Data set [17] is described as follows: Cytotoxicity against mouse RAW264.7 cells assessed as cell viability at 10^-7 M after 24 hrs by MTT assay relative to control. The class given is cell-based. To be noted: read-out: Activity. Summed up:
as §4

Data set [18] in a line: Cytotoxicity against mouse RAW264.7 cells assessed as cell viability at 10^-9 M after 24 hrs by MTT assay relative to control. In kind it is cell-based. Conditions: read-out: Activity. An outline of the steps: as §4
Data set [19] in a line: Cytotoxicity against mouse RAW264.7 cells assessed as cell viability at 10^-11 M after 24 hrs by MTT assay relative to control. The class given is cell-based. To be noted: read-out: Activity. An outline of the steps: as §4
The nature of data set [20]: Cytotoxicity against mouse RAW264.7 cells assessed as cell viability at 10^-10 M after 24 hrs by MTT assay relative to control. The class given is cell-based. To be noted: read-out: Activity. An outline of the steps: as §4
Data set [21] is described as follows: Cytotoxicity against mouse RAW264.7 cells assessed as cell viability at 10^-12 M after 24 hrs by MTT assay relative to control. In kind it is cell-based. Conditions: read-out: Activity. Summed up:
as §4

In data set [22] the test system is Mus musculus. Kind of data set: Antiinflammatory activity in Balb/C mouse assessed as reduction in LPS-induced TNF-alpha production in spleen at 1 umol/kg, sc administered LPS 15 mins post compound treatment measured after 4 hrs by ELISA. In kind it is functional, organism-based. An outline of the steps:
as §1

In data set [23] the test system is Mus musculus. Put plainly: Antiinflammatory activity in Balb/C mouse assessed as reduction in LPS-induced IL6 production in spleen at 1 umol/kg, sc administered LPS 15 mins post compound treatment measured after 4 hrs by ELISA. In kind it is functional, organism-based. Summed up:
as §1

The subject of data set [24] is RAW264.7. Kind of data set: Cytoprotective activity against H2O2-induced oxidative stress in mouse RAW264.7 cells assessed as decrease in LDH release at 1 pM incubated for 2 hrs prior to H2O2 addition by colorimetric assay relative to control. More on the design: scale not given: the % may be the effect or the level left.
The test system of data set [25] is RAW264.7. Put plainly: Cytoprotective activity against H2O2-induced oxidative stress in mouse RAW264.7 cells assessed as increase in cell viability at 1 pM incubated for 2 hrs prior to H2O2 addition measured after 24 hrs by MTT assay. In kind it is functional, cell-based. Summed up: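 RAW 264.7 macrophages cultured in DMEM with 10% FCS, seeded at 1 x 10^4 cells/mL. Pretreated 2 h with compound (1 pM to 100 nM) before H2O2 at 100 μM. Viability read by MTT (0.5 mg/mL final, 1 h, 37 °C, DMSO lysis, OD 570 nm) relative to vehicle. 2-3 experiments, at least 6 wells per concentration; mean ± SEM.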

Calls of active or inactive are those of the source. No cut-off for these calls is given here.

For the compound `COC(=O)CCN1CCc2ccccc21.Cl`, the result with Mus musculus [1], in the data set with Mus musculus [2], with Mus musculus [5], in the data set with Mus musculus [6], in the data set on RAW264.7 [10] and in the data set with RAW264.7 [11] was Active. Further, the outcome with RAW264.7 [12], in the data set on RAW264.7 [13], in the data set with Mus musculus [22] and in the data set on Mus musculus [23] was Active. The Activity entry in the data set with Mus musculus [3] was “Non-Toxic”; in the data set with RAW264.7 [4] it was 60%; in the data set with Mus musculus [7] it was “Non-Toxic”; in the data set on Mus musculus [8] it was “Non-Toxic”; in the data set with Mus musculus [9] it was “Non-Toxic”; with RAW264.7 [14], 16%. The Activity in the data set on RAW264.7 [24] was determined as 16%. Besides, the viability at 0.01 µM with RAW264.7 [15] was 85.9%. Moreover, in [16], the viability at 24 h, 0.01 µM was found to be 91.8%. In addition, in data set [17], the viability at 24 h, 0.1 µM worked out at 90.8%. Besides, the viability at 24 h, 0.001 µM in data set [18] is 92.6%. Moreover, in data set [19], the viability at 24 h, 1e-05 µM stood at 91.5%. For the same compound, the viability at 24 h, 0.0001 µM in [20] stood at 93.3%. The viability at 24 h, 1e-06 µM in [21] came to 95%.

In the case of `O=c1c(O)c(-c2ccc(O)c(O)c2)oc2cc(O)cc(O)c12`, the result in the data set with RAW264.7 [25] was Active.
